STAT1 act: activators of IFN-gamma induced STAT1 signaling | NIH 3T3 STAT1-luciferase reporter, luminescence; 100% = IFN-gamma alone, no compound | activation (% of control), % at 5.5 µM | 200,000 tested, 2.6% active;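 active = activation above the screen-wide mean activation plus 3 SD, cut at about 130% in these data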
FLuc stim CS: firefly luciferase counter-screen for stimulation assays. ATPlite luciferase biochemical, luminescence, 10 min; 0 = ATP-free wells, 1 = DMSO control. 200,000 tested, under 10 active. P08659. AID 1027. activation factor at 10 µM;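 active = luciferase activation factor, scaled between plate controls, of at least 2 with compound at 10 µM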
Target sequence (P08659 whole entry, looked up): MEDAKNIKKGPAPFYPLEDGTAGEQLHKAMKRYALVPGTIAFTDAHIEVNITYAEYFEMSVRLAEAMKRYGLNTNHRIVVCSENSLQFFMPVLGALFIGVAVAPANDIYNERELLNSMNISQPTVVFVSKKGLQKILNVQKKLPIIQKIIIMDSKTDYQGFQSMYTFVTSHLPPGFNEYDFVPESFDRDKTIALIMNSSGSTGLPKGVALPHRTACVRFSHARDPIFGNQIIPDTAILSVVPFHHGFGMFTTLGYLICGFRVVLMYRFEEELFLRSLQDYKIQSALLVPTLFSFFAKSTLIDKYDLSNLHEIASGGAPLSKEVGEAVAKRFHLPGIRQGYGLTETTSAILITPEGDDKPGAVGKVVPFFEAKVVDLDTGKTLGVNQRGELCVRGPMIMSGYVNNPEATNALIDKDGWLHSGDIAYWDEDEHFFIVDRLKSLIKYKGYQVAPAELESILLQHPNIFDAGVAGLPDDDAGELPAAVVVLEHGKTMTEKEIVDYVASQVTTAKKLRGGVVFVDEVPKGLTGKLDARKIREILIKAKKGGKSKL
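Assay system – cell-free luciferase reagent · Medium – PBS-based ATP solution · Dosing – test compounds dosed from 2 mM stocks in 100% DMSO · Timing – 10 min, room temperature · Technique – light output (luminescence) · Measure – luminescence gain marking luciferase activators · Controls – No-ATP low control, compound-free enzyme-plus-ATP high control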
FLuc inhib CS: Photinus pyralis luciferase inhibition counter-screen. ATPLite firefly luciferase biochemical luminescence, 10 min. inhibition, % at 10 µM. 200,000 tested, 1.5% active;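 active = inhibition above about 50% when tested at 10 µM, limit read from the data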
NF-kB expr up: raises NF-kB expression in human neuronal cells; NF-kB reporter expression; active compounds read high; fold change at 12.5 µM; 190,000 tested, 1.6% active; AID 1239; in the data active = fold change above about 3.3
APP 5'UTR act: activates APP 5'UTR luciferase reporter; SH-SY5Y APP 5'UTR luciferase reporter, luminescence; zero percent = DMSO vehicle wells; activation, % at 2 µM; 190,000 tested, 1% active; AID 1276;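 active = activation above a set limit, based on mean plus 3 SD of controls, cut at about 140% in these data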
Of the large screens only hits and unclear results are named; the others gave an inactive call. Most compounds without a hit are left out; they make up all but 4.1% or so of the library.

O=C(Nc1ccc(Cl)cc1)c1ccc2nsnc2c1	STAT1 act 150, NF-kB expr up 3.3
C/C(=N\Nc1ccc([N+](=O)[O-])cc1)c1ccc2c(c1)OCO2	STAT1 act 136
Cc1ccc(/C=N\NC(=O)c2csnn2)cc1	STAT1 act 134.0, FLuc inhib CS 65.5
Cc1ccccc1NC(=O)C(NC1CCCCC1)C(C)C (stereo not drawn)	none
COc1ccc(CN(C(C)=O)c2cccc(C)c2C)cc1	none
NNc1nc2c(-c3ccc(F)cc3)nnn2c2ccccc12	STAT1 act 141.4
CCOC(=O)C(C)N1C(=O)S/C(=C/c2cc(C)n(-c3ccccn3)c2C)C1=O (stereo not drawn)	APP 5'UTR act 140
CN(C)/C=C/C(=O)c1ccc(Br)s1	none
CCCOc1ccc(C(=O)Nc2ccccc2[N+](=O)[O-])cc1	STAT1 act 140 (no result: FLuc stim CS, FLuc inhib CS, NF-kB expr up)
COc1cc(/C=N/NC(=O)Nc2ccccc2)ccc1OC(C)=O	STAT1 act 142
COc1ccc2sc3ccccc3c(=O)c2c1	STAT1 act 132
C=CCOc1ccc(/C=C/C(C)=N\O)cc1	STAT1 act 132, FLuc inhib CS 61, NF-kB expr up 4.2
Cc1ccc(N2CCN(C(=S)c3ccc(-c4cccc([N+](=O)[O-])c4)o3)CC2)cc1	none
C=CCSc1nn2c(=O)c3ccccc3nc2s1	STAT1 act 134
Cn1c(SCc2nnc(-c3ccccc3Br)o2)nc2sc3c(c2c1=O)CCC3	NF-kB expr up 4.5
O=C(/C=C\Nc1cccc(F)c1)c1cccs1	STAT1 act 149, FLuc inhib CS 79, NF-kB expr up 7.7, APP 5'UTR act 189
CC(C)=C1C2CCC1C(C(=O)NCCc1ccccc1)C2C(=O)O (stereo not drawn)	none
c1ccc(-c2csc(Nc3cccnc3)n2)cc1	STAT1 act 136
CN(C)/C=C/C(=O)c1cnc(-c2ccccc2Cl)s1	STAT1 act 139, NF-kB expr up 3.5
Cc1ccc(C(=O)Nc2nnc(NC(=S)Nc3ccccc3)s2)cc1	none
CCOC(=O)c1cnc(SCc2ccc(C)cc2)nc1N	STAT1 act 140
CCOc1ccc(N=Cc2c(C)[nH]n(-c3nc4ccccc4[nH]3)c2=O)cc1	FLuc inhib CS 70
Cc1cccc(-c2nnc(-c3ccccc3)o2)c1	STAT1 act 132
C(=N\Nc1ccc2ccccc2n1)/c1ccc2c(c1)OCCO2	FLuc inhib CS 93
COc1ccc(NC(=O)NCc2cccn2C)c(OC)c1	none (no result: APP 5'UTR act)
CC(C)(C)c1ccc(C(=O)/C=C2\NC(=O)CS2)cc1	FLuc inhib CS 89, NF-kB expr up 6.6
CN1CCN(c2nc(-c3cccs3)cs2)CC1	none
COc1ccc2cc3cc(C(=O)NCc4ccco4)oc3nc2c1	none
O=c1c(-c2ccc3c(c2)OCCO3)coc2cc(O)cc(O)c12	FLuc inhib CS 62, NF-kB expr up 5.8, APP 5'UTR act 145
CC(C)CCNC(=O)NC(=O)CSc1nnc(-c2ccccc2Br)o1	none
COC(=O)c1ccc(=O)n(Cc2ccco2)c1	none
NS(=O)(=O)c1ccc2nc(NC(=O)c3ccc(Br)o3)sc2c1	STAT1 act 129
O=S1(=O)N=C(Nc2ccc(O)cc2)c2ccccc21	none
O=S(=O)(Nc1ccc(N=Nc2ccc(O)c3ccccc23)cc1)c1ccccc1	none
Nc1ccc(N2CCN(c3ccc(Cl)c(Cl)c3)CC2)cc1	NF-kB expr up 3.4
Cc1ccc(/C=C/C(=O)OC(C)C(=O)Nc2ncc(Cl)cc2Cl)o1 (stereo not drawn)	none
O=C(/C=C/c1ccccc1)OCc1cncs1	STAT1 act 129
CCOCCCNc1nc2ccccc2[nH]1	none
Cc1cc(/C=C2/C(=O)NN(c3ccccc3)C2=O)c(C)n1-c1ccc(O)cc1	FLuc inhib CS 95
O=C(Nc1sc2c(c1C(=O)O)CCCCC2)c1ccco1	FLuc inhib CS 74
CCCc1cc(C(=O)OC)c(NC(=O)CCCC(=O)O)s1	none
COc1cc(/C=N/NC(=O)c2csc3c2CCCC3)cc(OC)c1O	none
CCc1nnc(NC(=S)Nc2ccccc2)s1	STAT1 act 132, NF-kB expr up 3.3
CCOC(=O)c1ccc(NC(=S)Nc2ccccn2)cc1	STAT1 act 128.8
Oc1c(Cl)cc(Cl)cc1CNc1ccc(Br)cn1	none
N#C/C(=C\c1ccc(C(=O)O)cc1)c1ccccn1	none
COc1ccc(-c2noc(-c3ccccc3C(=O)Nc3cccc(OC)c3)n2)cc1	none
COc1cccc(Nc2nc(-c3cccc(N4C(=O)c5ccccc5C4=O)c3)cs2)c1	none
CCOc1ccc(N=Nc2c(=O)[nH]n3c(=O)cc(C)[nH]c23)cc1	FLuc inhib CS 64
Cc1cccc(NC(=O)CN2C(=O)N/C(=C/c3cc(C)n(C(C)C)c3C)C2=O)c1	none
CCOC(=O)N/N=C/c1c[nH]c2ccccc12	none (no result: NF-kB expr up)
Cc1ccn2cc(-c3cc4ccccc4oc3=O)nc2c1	NF-kB expr up 5.4
COc1ccc(/C(N)=N/OC(=O)c2ccc3c(c2)OCO3)cc1	FLuc inhib CS 69
CC(C)(C)c1nnc(NC(=O)c2cccs2)s1	STAT1 act 134, NF-kB expr up 3.4
CCN(CC)S(=O)(=O)c1ccc(N2CCOCC2)c(NC(=O)c2cccc(C#N)c2)c1	none
COC(=O)C(C)N1C(=O)S/C(=C/c2cc(C)n(C(C)C)c2C)C1=O (stereo not drawn)	STAT1 act 138, FLuc inhib CS 51
COc1ccc(/C=N/NC(=O)CSCC(=O)Nc2ccccc2)cc1OC	none
C/C(=N\NC(=O)c1nc2ccccn2c1C)c1cccc([N+](=O)[O-])c1	none
COc1ccc(C(=O)N/N=C2\CCc3ccccc32)cc1OC	none
O=C(NC1C(=O)NNC1c1ccccc1)c1ccc(F)cc1 (stereo not drawn)	STAT1 act 129
NNc1nc2c(F)cccc2s1	STAT1 act 146, APP 5'UTR act 142
Cc1cc(C(N)=O)c2cc(Br)ccc2n1	none
Cc1ccc(Nc2ncccc2C(N)=O)cc1[N+](=O)[O-]	STAT1 act 141.3
O=C1N=c2ccccc2=C1c1sc(=S)n(NC(=O)c2cccc(O)c2)c1O	none
Nc1c(N=Nc2ccccc2F)c(=O)[nH]n1-c1ccccc1	STAT1 act 134
O=C(COC(=O)CC1CCCC1)Nc1ccc(OC(F)F)cc1	none
Nc1nnc(-c2cc3ccccc3oc2=O)s1	STAT1 act 131
Cc1ccc(N2CCN(S(=O)(=O)N3CCCCC3)CC2)c(C)c1	none
Cn1c(N)c(C(=O)CSc2ccc3c(c2)OCCO3)c(=O)n(C)c1=O	none
COC(=O)c1cn(NC(=O)C2CCC(C)CC2)c(=O)c2ccccc12 (stereo not drawn)	none
CCCCn1c(/N=C/c2ccc3c(c2)OCO3)nc2ccccc21	none
O=C(c1cnsn1)N1CCC(CO)(Cc2cccc(F)c2)CC1	STAT1 act 133.3 (no result: NF-kB expr up)
Cc1cccc(C)c1OCC(=O)N/N=C/C=C/c1ccco1	none
Cc1cc(C)cc(OCC(=O)NC2CCCc3ccccc32)c1 (stereo not drawn)	none
Nc1ccc(C(=O)OCc2nc3c(ccc4ccccc43)[nH]2)cc1	STAT1 act 151
O=C(NCc1ccco1)c1ccc(Cn2cc([N+](=O)[O-])cn2)o1	none

Source: PubChem (several laboratories)
